Only some compounds are listed: those with a hit (about 2.2% of all), similar ones and a draw of the others.
DENV2 CPE rescue = DENV2-induced cell death inhibition | DENV2-infected cells, cytopathic effect rescue, plate reader | CPE inhibition, % at 9.99 µM | hit rate 1.7% among 350,000; in the data active = CPE inhibition above about 20%, passing the limit was not always enough; inconclusive = no clear call, values can overlap the other calls; tested in BHK-21 cells
C2C12 statin = suppression of simvastatin myotoxicity; C2C12 myotubes + simvastatin, ATP luminescence, 48 h; scaled: DMSO 0, geranylgeraniol control 100; rescue of ATP level, % at 7.49 µM; hit rate 0.78% among 330,000;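 active = mean ATP rescue above about 67%, or every replicate alone reaching that limit, limit read from the data, passing the limit was not always enough; inconclusive = no clear call, values can overlap the other calls; inactive = mean under the limit and some replicate under it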;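 also: myotubes were challenged with 10 µM simvastatin during compound exposure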
E-selectin induc = E-selectin induction on HUVECs | AID 686992 | P16581 | hit rate 0.37% among 260,000 | activation, % at 7.58 µM | HUVEC E-selectin immunofluorescence imaging; normalized: neutral wells 0, TNF-alpha wells 100;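 active = mean E-selectin-positive cell signal at least 10% of the positive control, reached in at least 60% of replicates, without over 20% cell loss; inconclusive = no rule given, readout overlaps actives, possibly toxicity-flagged; inactive = the rest, including those meeting only one limit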
Target sequence (P16581 whole entry, looked up): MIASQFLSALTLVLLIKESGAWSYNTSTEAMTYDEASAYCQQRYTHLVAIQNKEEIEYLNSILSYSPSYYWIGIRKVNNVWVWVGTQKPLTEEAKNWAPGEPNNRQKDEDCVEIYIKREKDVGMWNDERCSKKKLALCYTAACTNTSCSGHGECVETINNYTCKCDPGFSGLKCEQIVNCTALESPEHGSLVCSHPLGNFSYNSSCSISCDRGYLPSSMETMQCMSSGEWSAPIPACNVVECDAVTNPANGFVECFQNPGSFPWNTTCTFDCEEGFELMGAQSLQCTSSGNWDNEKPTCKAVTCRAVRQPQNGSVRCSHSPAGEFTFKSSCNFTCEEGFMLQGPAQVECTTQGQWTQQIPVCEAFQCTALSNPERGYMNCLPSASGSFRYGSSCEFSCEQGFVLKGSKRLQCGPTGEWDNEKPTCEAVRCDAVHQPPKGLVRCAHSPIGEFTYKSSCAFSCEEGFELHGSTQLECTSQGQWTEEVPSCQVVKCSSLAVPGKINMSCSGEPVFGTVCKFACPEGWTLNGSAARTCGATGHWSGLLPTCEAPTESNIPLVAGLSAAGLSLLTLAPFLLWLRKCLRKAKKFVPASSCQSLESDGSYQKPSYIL
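Material: HUVEC primary endothelial cells; Amount: 3,000 cells per well; Dosing: single concentration; Medium: EGM-2 growth medium on 0.1% gelatin-coated wells; Read-out basis: percent E-selectin-positive cells; Signal: immunofluorescence imaging; Control set: TNF-alpha, DMSO.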
Large screens that a line does not name were inactive.

CN1C(=O)c2cc(NS(C)(=O)=O)ccc2OC[C@H]2O[C@@H](CC(=O)NC3CCCCC3)CC[C@H]21	none
Cc1ccc(S(=O)(=O)N(C)C[C@H]2Oc3ccc(NS(=O)(=O)c4cccs4)cc3C(=O)N([C@@H](C)CO)C[C@@H]2C)cc1	none
C[C@H]1CN([C@@H](C)CO)C(=O)c2cccc(NC(=O)c3nc4ccccc4s3)c2O[C@@H]1CN(C)Cc1ccncc1	none (no result: E-selectin induc)
CCCc1cn(CC[C@@H]2CC[C@@H](NC(=O)Cc3cccnc3)[C@@H](CO)O2)nn1	none (no result: DENV2 CPE rescue)
CCCN1[C@@H]2c3ccc(-c4ccncc4)c(=O)n3C[C@@H]2[C@@H](CO)[C@@H]1C(=O)NCCCN1CCOCC1	none
CS(=O)(=O)N1CCN(C(=O)c2cc(-c3ccncc3)nc3ccc(Cl)cc23)CC1	C2C12 statin 108 (no result: DENV2 CPE rescue, E-selectin induc)
O=C(C[C@H]1C[C@H]2c3cc(NC(=O)c4cccnc4)ccc3O[C@H]2[C@H](CO)O1)NCCN1CCCCC1	none
CCCC(=O)Nc1ccc2c(c1)C(=O)N(C)C[C@H](OC)[C@H](C)CN(CC1CCCC1)[C@H](C)CO2	none
C[C@@H]1CN([C@@H](C)CO)C(=O)Cc2cc(NC(=O)Nc3ccc(C(F)(F)F)cc3)ccc2O[C@H]1CN(C)C	none (no result: E-selectin induc)
COc1ccc(NC(=O)CN2CCCN(S(=O)(=O)c3ccc(F)cc3)CC2)c(OC)c1	C2C12 statin 94 (no result: E-selectin induc)
CCN(CC)CCNc1nc2ccccc2n1C	none (no result: DENV2 CPE rescue, E-selectin induc)
C[C@H](CO)N1C[C@H](C)[C@H](CN(C)Cc2ccc(-c3ccccc3)cc2)Oc2ccc(NC(=O)Nc3cccc4ccccc34)cc2C1=O	DENV2 CPE rescue 25
C[C@H]1CN([C@@H](C)CO)C(=O)c2cccc(NC(=O)Nc3cccc4ccccc34)c2O[C@@H]1CN(C)S(=O)(=O)c1cn(C)cn1	none
CN(C)c1ccc2c(c1)[C@@H]1C[C@@H](CC(=O)NCc3ccc(Oc4ccccc4)cc3)O[C@@H](CO)[C@@H]1O2	none
O=C(C[C@H]1CC[C@H](NC(=O)CCN2CCCCC2)[C@H](CO)O1)NCc1ccc(Cl)c(Cl)c1	none
C[C@H](CO)N1C[C@H](C)[C@H](CN(C)C(=O)Nc2ccc(F)cc2)Oc2ccc(NC(=O)Cc3ccccc3)cc2C1=O	DENV2 CPE rescue inconclusive
Cc1ccc(S(=O)(=O)N(C)C[C@H]2Oc3ccc(NC(=O)NC4CCCCC4)cc3C(=O)N([C@H](C)CO)C[C@H]2C)cc1	none
C[C@@H]1CN([C@H](C)CO)C(=O)c2cc(NC(=O)Nc3ccc(C(F)(F)F)cc3)ccc2O[C@@H](C)CCCCO[C@@H]1CN(C)C(=O)Cc1ccccc1	DENV2 CPE rescue 82
C[C@@H]1CN([C@H](C)CO)C(=O)c2cc(NC(=O)Nc3ccccc3)ccc2O[C@H]1CN(C)C(=O)NC1CCCCC1	none
CC(C)(C)N(Cc1ccccc1)C(=O)COC(=O)C1CCN(c2ccc(C(F)(F)F)cn2)CC1	DENV2 CPE rescue 43.9 (no result: E-selectin induc)
C[C@H]1CN([C@@H](C)CO)C(=O)c2cccc(NS(=O)(=O)c3cccs3)c2O[C@@H]1CN(C)C(=O)Nc1ccc(C(F)(F)F)cc1	C2C12 statin 86 (no result: E-selectin induc)
Cc1ccc(NC(=O)COc2ccc(/C=C3/SC(=Nc4ccccc4)N(Cc4cccnc4)C3=O)cc2)cc1	C2C12 statin 80.3 (no result: DENV2 CPE rescue, E-selectin induc)
COc1ccc(Cl)c2sc(N3CCN(C(=O)c4ccco4)CC3)nc12	DENV2 CPE rescue 104.5
CN1CC(=O)N2[C@H]3c4ccccc4OC[C@@H]3[C@H](c3ccccc3)[C@]2(C)C1=O	none
CO[C@H]1CN(C)C(=O)c2cc(NC(=O)NC(C)C)ccc2OC[C@@H](C)N(C(=O)CC2CC2)C[C@H]1C	none
CC(=O)C(C(c1ccccc1)N1CCOCC1)N1CCOCC1 (configuration not stated)	DENV2 CPE rescue inconclusive
CC(C)OC(=O)N(C)C[C@H]1OCc2ccccc2-c2c(n(C)c3ccccc23)C(=O)N([C@@H](C)CO)C[C@H]1C	none
COCC(=O)N1[C@H](CO)[C@@H](c2ccccc2-c2cccc(F)c2)[C@@H]1C#N	none (no result: C2C12 statin)
O=C(NNC(=O)c1ccccc1F)c1ccco1	none
O=C(C[C@@H]1C=C[C@H](NC(=O)Nc2ccccc2F)[C@@H](CO)O1)NCc1ccc(Cl)cc1	none
CCCN(C)C[C@H]1Oc2cc(C#CCC(C)C)ccc2S(=O)(=O)N([C@@H](C)CO)C[C@H]1C	none
COc1ccc(OC)c(S(=O)(=O)N/N=C(/C)c2c[nH]c3ccccc23)c1	none
Cc1noc(C)c1NC(=O)N(C)C[C@H]1OCCCC[C@@H](C)Oc2ccc(NC(=O)CCC(F)(F)F)cc2C(=O)N([C@@H](C)CO)C[C@H]1C	none (no result: C2C12 statin)
N#C[C@@H]1[C@@H](c2ccccc2C2=CCCCC2)[C@@H](CO)N1S(=O)(=O)c1ccccc1	DENV2 CPE rescue 21 (no result: C2C12 statin)
C[C@@H]1CCCCO[C@H](CN(C)C(=O)Nc2cccc3ccccc23)[C@H](C)CN([C@@H](C)CO)C(=O)c2cc(NS(=O)(=O)c3ccc(Cl)cc3)ccc2O1	C2C12 statin 192 (no result: E-selectin induc)
CO[C@@H]1CN(C)C(=O)c2ccc(NC(=O)C3CCOCC3)cc2OC[C@@H](C)N(C)C[C@H]1C	none (no result: DENV2 CPE rescue)
C[C@@H]1CN([C@H](C)CO)C(=O)c2cc(NC(=O)Nc3ccccc3)ccc2O[C@@H]1CN(C)S(=O)(=O)c1ccc(F)cc1	none
C[C@H]1CN([C@@H](C)CO)C(=O)CCCn2cc(nn2)CO[C@@H]1CN(C)Cc1ccc2c(c1)OCCN2C	none (no result: DENV2 CPE rescue)
COc1ccc(S(=O)(=O)N(C)C[C@H]2OCCCC[C@@H](C)Oc3ccc(NC(=O)Nc4ccc(C(F)(F)F)cc4)cc3C(=O)N([C@H](C)CO)C[C@H]2C)cc1	none
Cc1ccc(S(=O)(=O)N(C)C[C@@H]2Oc3ccc(NC(=O)Cn4cnnn4)cc3CC(=O)N([C@H](C)CO)C[C@@H]2C)cc1	DENV2 CPE rescue 31
N#C[C@H]1[C@H](c2ccccc2-c2ccccc2)[C@@H](CO)N1C(=O)Cc1cccnc1	DENV2 CPE rescue 35 (no result: C2C12 statin)
C[C@@H]1CN([C@H](C)CO)C(=O)c2cc(NC(=O)Nc3ccc(F)cc3)ccc2O[C@H]1CN(C)C(=O)Nc1cccc2ccccc12	none
Cn1c(=O)c(=O)n(C)c2cc(N3CCOCC3)c(NS(=O)(=O)c3ccc([N+](=O)[O-])cc3)cc21	C2C12 statin 109 (no result: E-selectin induc)
Cc1ccc(-c2noc(CCCOc3ccc(Cl)cc3Cl)n2)cc1	none (no result: DENV2 CPE rescue, E-selectin induc)
CC(C)CC#Cc1ccc2c(c1)O[C@@H](CN(C)C(=O)c1cccnc1)[C@@H](C)CN([C@@H](C)CO)S2(=O)=O	none
Cc1ccc(S(=O)(=O)N(C)c2ccc(C(=O)N3CCCCC3)cc2)cc1	none (no result: DENV2 CPE rescue, E-selectin induc)
CCCNC(=O)N1[C@H](C#N)[C@H](c2ccccc2-c2ccc(C)cc2)[C@@H]1CO	none (no result: C2C12 statin)
O=C(c1cccc(-c2cccc3nccn23)c1)N1CCOCC1	DENV2 CPE rescue 33.1
C[C@@H]1CN([C@@H](C)CO)C(=O)c2cc(C#Cc3cccnc3)cnc2O[C@H]1CN(C)C(=O)CC1CC1	none
CCCNC(=O)N1[C@H](C#N)[C@@H](c2ccccc2C2=CCCC2)[C@@H]1CO	DENV2 CPE rescue 23 (no result: C2C12 statin)
COc1ccc2c3c([nH]c2c1)[C@@H](CO)N(C(=O)C1CCCC1)CC31CN(S(C)(=O)=O)C1	none (no result: C2C12 statin)
Cc1ccc(NC(=O)COc2ccc(S(=O)(=O)N3CCOCC3)cc2)cc1	C2C12 statin 151.6 (no result: DENV2 CPE rescue, E-selectin induc)

Source: PubChem BioAssay (Broad Institute)
